Measured values from ChEMBL document CHEMBL4043298, “Discovery of a Potent (4 R,5 S)-4-Fluoro-5-methylproline Sulfonamide Transient Receptor Potential Ankyrin 1 Antagonist and Its Methylene Phosphate Prodrug Guided by Molecular Modeling” (J Med Chem, 2018).
pIC50: −log10 of the molar value. Converted amounts (≈) assume the structure as drawn.

Legend:
[1] = biological target: Transient receptor potential cation channel subfamily A member 1 (Homo sapiens, UniProt O75762); experiment: Inhibition of human TRPA1 expressed in HEK293 cells assessed as inhibition of cinnamaldehyde-induced Ca2+ influx preincubated for 20 mins followed by cinnamaldehyde induction by FLIPR assay; format: cell-based
Chain of Transient receptor potential cation channel subfamily A member 1 (Homo sapiens, UniProt O75762) (O75762 whole entry): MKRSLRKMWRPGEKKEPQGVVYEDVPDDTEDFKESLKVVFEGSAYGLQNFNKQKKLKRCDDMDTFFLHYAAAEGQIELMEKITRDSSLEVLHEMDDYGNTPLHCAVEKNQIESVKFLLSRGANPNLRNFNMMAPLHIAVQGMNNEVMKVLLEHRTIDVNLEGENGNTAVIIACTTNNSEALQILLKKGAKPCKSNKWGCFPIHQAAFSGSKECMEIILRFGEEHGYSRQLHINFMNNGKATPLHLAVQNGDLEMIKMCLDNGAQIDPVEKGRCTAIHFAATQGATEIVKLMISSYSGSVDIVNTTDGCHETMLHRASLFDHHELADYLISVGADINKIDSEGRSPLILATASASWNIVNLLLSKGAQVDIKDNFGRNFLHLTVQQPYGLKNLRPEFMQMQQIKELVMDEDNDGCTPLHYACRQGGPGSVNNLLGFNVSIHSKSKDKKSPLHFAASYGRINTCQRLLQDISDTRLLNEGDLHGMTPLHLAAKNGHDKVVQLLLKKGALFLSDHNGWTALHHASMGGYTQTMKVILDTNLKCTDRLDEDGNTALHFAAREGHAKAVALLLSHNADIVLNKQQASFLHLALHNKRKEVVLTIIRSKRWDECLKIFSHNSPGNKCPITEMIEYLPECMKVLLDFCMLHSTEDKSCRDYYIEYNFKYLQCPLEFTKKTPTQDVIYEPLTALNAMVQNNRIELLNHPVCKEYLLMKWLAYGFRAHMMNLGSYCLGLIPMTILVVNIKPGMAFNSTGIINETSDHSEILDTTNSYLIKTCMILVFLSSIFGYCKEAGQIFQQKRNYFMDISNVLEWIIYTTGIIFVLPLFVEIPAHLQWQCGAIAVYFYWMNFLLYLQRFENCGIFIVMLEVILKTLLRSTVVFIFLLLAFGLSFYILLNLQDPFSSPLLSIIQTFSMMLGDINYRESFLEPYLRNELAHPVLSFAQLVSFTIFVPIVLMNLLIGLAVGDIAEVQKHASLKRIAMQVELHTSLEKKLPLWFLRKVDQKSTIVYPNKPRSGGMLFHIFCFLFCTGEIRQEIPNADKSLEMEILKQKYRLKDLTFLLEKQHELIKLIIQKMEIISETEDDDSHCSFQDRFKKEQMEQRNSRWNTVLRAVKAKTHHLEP

[2] = Clearance in human liver microsomes; format: ADME, microsome
In short: (§1)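 Hepatic clearance predicted from human or rat liver microsome incubations.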

[3] = Clearance in rat liver microsomes; format: ADME, microsome; in short: as §1
[4] = Lipophilicity, log D of the compound at pH 7.4; conditions: buffer
[5] = Kinetic solubility of the compound; format: physicochemical; conditions: read-out: Kinetic_solubility
[6] = biological target: Transient receptor potential cation channel subfamily A member 1 (Rattus norvegicus, UniProt Q6RI86); experiment: Inhibition of rat TRPA1 expressed in HEK293 cells assessed as inhibition of cinnamaldehyde-induced Ca2+ influx preincubated for 20 mins followed by cinnamaldehyde induction by FLIPR assay; format: cell-based
[7] = biological target: Transient receptor potential cation channel subfamily M member 8 (Homo sapiens, UniProt Q7Z2W7); experiment: Inhibition of human TRPM8
Chain of Transient receptor potential cation channel subfamily M member 8 (Q7Z2W7 whole entry): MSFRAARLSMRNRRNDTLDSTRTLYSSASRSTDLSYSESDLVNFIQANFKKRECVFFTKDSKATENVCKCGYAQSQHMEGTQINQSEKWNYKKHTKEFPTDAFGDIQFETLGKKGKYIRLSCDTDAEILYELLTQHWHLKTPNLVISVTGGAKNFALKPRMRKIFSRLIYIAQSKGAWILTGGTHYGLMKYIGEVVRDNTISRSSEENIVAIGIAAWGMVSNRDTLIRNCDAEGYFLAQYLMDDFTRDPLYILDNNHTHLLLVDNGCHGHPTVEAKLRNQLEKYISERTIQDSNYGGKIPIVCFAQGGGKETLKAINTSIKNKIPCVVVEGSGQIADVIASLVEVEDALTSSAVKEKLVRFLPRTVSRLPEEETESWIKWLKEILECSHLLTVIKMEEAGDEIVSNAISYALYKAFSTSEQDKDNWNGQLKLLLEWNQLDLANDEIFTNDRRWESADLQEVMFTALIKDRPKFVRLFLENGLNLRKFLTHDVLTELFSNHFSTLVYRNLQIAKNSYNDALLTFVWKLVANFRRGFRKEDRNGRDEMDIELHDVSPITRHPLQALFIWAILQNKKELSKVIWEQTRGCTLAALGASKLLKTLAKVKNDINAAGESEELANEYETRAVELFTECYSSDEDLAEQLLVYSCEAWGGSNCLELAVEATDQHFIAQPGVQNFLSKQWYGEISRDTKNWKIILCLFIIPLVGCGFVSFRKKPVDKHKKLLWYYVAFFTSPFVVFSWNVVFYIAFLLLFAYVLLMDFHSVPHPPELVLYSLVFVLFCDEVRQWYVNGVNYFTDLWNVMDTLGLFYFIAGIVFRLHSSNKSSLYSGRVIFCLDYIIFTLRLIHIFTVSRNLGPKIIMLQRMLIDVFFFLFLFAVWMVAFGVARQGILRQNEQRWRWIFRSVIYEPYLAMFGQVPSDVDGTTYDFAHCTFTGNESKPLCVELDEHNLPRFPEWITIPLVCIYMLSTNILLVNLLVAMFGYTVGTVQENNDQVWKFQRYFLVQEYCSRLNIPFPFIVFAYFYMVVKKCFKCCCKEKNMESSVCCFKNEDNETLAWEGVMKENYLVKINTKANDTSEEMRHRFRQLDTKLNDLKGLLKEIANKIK

[8] = biological target: Transient receptor potential cation channel subfamily V member 1 (Homo sapiens, UniProt Q8NER1); experiment: Inhibition of human TRPV1
Chain of Transient receptor potential cation channel subfamily V member 1 (Q8NER1 whole entry): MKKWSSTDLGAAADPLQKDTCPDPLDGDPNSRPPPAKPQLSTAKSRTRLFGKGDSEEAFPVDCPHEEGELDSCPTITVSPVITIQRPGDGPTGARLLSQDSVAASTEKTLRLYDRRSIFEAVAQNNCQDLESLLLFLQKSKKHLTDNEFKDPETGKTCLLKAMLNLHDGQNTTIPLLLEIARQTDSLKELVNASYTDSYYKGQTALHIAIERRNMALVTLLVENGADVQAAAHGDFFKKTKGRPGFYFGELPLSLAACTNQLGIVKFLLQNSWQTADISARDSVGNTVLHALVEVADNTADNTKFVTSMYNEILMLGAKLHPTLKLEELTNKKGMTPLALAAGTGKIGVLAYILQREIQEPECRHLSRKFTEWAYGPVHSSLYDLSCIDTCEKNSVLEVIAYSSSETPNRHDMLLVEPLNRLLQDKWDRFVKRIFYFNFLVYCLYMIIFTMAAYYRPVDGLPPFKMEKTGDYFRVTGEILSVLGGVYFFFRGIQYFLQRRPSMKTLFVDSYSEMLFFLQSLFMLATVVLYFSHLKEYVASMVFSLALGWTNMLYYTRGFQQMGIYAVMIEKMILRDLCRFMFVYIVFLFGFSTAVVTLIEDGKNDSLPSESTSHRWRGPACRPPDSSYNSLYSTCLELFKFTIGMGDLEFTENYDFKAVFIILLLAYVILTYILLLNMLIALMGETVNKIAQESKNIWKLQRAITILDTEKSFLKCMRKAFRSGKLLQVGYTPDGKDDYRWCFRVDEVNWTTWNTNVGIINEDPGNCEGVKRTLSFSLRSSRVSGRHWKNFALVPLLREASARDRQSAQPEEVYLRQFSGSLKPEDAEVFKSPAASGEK

hERG (KCNH2) = hERG (KCNH2) (Homo sapiens, UniProt Q12809); experiment: Inhibition of human ERG at 10 uM by patch clamp assay relative to control
Chain of hERG (KCNH2) (Q12809 whole entry): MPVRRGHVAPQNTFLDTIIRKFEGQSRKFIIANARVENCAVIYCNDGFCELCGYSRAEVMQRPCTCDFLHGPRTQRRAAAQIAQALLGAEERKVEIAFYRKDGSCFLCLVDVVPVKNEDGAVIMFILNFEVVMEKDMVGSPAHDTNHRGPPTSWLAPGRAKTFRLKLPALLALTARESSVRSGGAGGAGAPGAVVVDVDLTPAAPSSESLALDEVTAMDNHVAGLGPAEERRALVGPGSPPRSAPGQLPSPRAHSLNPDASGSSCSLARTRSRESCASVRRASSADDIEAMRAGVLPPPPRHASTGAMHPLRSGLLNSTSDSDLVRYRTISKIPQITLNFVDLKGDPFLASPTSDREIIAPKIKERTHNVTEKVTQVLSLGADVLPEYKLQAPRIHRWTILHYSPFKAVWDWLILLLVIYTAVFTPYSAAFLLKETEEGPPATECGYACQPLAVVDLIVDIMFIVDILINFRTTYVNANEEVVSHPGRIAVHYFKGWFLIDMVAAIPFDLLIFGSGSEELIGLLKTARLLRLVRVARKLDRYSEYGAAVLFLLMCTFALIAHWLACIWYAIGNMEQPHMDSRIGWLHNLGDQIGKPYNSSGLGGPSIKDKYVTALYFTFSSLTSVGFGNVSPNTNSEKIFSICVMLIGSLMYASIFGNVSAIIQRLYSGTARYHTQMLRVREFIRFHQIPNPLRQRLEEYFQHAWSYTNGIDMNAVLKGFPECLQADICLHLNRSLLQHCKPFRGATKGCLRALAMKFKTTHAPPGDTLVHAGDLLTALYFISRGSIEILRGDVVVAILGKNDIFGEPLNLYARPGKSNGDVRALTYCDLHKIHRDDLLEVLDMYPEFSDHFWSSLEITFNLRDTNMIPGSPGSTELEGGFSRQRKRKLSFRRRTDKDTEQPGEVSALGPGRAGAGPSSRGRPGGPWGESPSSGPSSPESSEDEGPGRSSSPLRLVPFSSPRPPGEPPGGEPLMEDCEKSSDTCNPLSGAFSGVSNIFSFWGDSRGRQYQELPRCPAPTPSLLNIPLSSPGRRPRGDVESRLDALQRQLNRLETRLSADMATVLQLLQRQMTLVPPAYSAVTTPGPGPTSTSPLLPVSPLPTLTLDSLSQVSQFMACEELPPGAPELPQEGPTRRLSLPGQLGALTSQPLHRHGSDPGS
In short: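 hERG potassium channel inhibition measured by automated patch clamp at a single concentration of 10 μM.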

[9] = Permeability across apical to basolateral side in MDCK cells; format: ADME, cell-based, Canis lupus familiaris; conditions: dog, read-out: permeability
[10] = Protein binding in human plasma; format: ADME, cell-free; conditions: read-out: PPB (converted)
[11] = Protein binding in rat plasma; format: ADME, cell-free; conditions: read-out: PPB (converted)
Rattus norvegicus [12] = experiment: Half life in rat at 1 mg/kg, iv; format: ADME, organism-based; conditions: in vivo
Rattus norvegicus [13] = experiment: Volume of distribution at steady state in rat at 1 mg/kg, iv; format: ADME, organism-based; conditions: in vivo
[14] = AUC (0 to 24 hrs) in rat at 1 mg/kg, po; format: ADME, organism-based; set-up: dose 1 mg/kg, time < 24 hr, route oral; conditions: in vivo
In short: (§2)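 Rat oral dose of 1 mg/kg in MCT vehicle (0.5% methylcellulose with 0.2% Tween 80 in water). Parent plasma exposure measured over 0–24 h. The target multiple is unbound Cmax divided by the rat TRPA1 IC50.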

[15] = AUC (0 to 24 hrs) in rat at 30 mg/kg, po; format: ADME, organism-based; set-up: dose 30 mg/kg, time < 24 hr, route oral; conditions: in vivo
In short: (§3)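 Rat oral dose of 30 or 100 mg/kg given as an amorphous suspension. Solid was dissolved in DMSO and precipitated into aqueous MCT, giving a final 15% DMSO/85% MCT. Plasma exposure measured over 0–24 h. The target multiple is unbound Cmax divided by the rat TRPA1 IC50.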

[16] = AUC (0 to 24 hrs) in rat at 100 mg/kg, po; format: ADME, organism-based; set-up: dose 100 mg/kg, time < 24 hr, route oral; conditions: in vivo; in short: as §3
[17] = Cmax in rat at 1 mg/kg, po; format: ADME, organism-based; set-up: dose 1 mg/kg, route oral; conditions: in vivo; in short: as §2
[18] = Cmax in rat at 30 mg/kg, po; format: ADME, organism-based; set-up: dose 30 mg/kg, route oral; conditions: in vivo; in short: as §3
[19] = Cmax in rat at 100 mg/kg, po; format: ADME, organism-based; set-up: dose 100 mg/kg, route oral; conditions: in vivo; in short: as §3
[20] = Oral bioavailability in rat at 1 mg/kg; format: ADME, organism-based; conditions: in vivo
[21] = Ratio of unbound Cmax in rat at 1 mg/kg, po to IC50 for rat TRPA1; in short: as §2
[22] = Ratio of unbound Cmax in rat at 30 mg/kg, po to IC50 for rat TRPA1; in short: as §3
[23] = Ratio of unbound Cmax in rat at 100 mg/kg, po to IC50 for rat TRPA1; in short: as §3

SMILES | pIC50 [1] | CLhep predicted [2] [mL/min/kg] | CLhep predicted [3] [mL/min/kg] | logD [4] | solubility kinetic [5] [µM] | further results
C[C@@H]1CC[C@@H](C(=O)NCc2cc(-c3ccc(C(F)(F)F)nc3)ncn2)N1S(=O)(=O)c1ccc(F)cc1 | 6.62 | 19 | 30 | 4.3 | – | –
O=C(NCc1cc(-c2ccc(C(F)(F)F)nc2)ncn1)[C@@H]1CCCN1S(=O)(=O)c1ccc(F)cc1 | 6.81 | 16 | 43 | 2.7 | – | –
O=C(NCc1cc(-c2ccc(C(F)(F)F)nc2)ncn1)[C@@H]1CCCCN1S(=O)(=O)c1ccc(F)cc1 | 5.64 | 18 | 46 | 3.4 | – | –
C[C@H]1[C@H](F)C[C@@H](C(=O)NCc2c(F)cnc(-c3cnc(C(F)(F)F)nc3)c2F)N1S(=O)(=O)c1ccc(F)cc1 | 6.48 | 14 | 36 | 2.5 | 8 (≈ 4.62 µg/mL) | –
C[C@H]1[C@H](F)C[C@@H](C(=O)NCc2cc(-c3cnc(C(F)(F)F)nc3)nc(C3CC3)n2)N1S(=O)(=O)c1ccc(F)cc1 | 8.30 | 10 | 22 | 3.8 | < 1 | –
C[C@H]1[C@H](F)C[C@@H](C(=O)NCc2cc(-c3ccc(C(F)(F)F)nc3)ncn2)N1S(=O)(=O)c1ccc(F)cc1 | 6.75 | 10 | 19 | 2.7 | 2 (≈ 1.08 µg/mL) | –
C[C@H]1[C@H](F)C[C@@H](C(=O)NCc2cc(-c3cnc(C(F)(F)F)nc3)c(C#N)cn2)N1S(=O)(=O)c1ccc(F)cc1 | 7.02 | 17 | 25 | 2.3 | 123 (≈ 69.7 µg/mL) | –
C[C@H]1[C@H](F)C[C@@H](C(=O)NCc2cc(-c3cnc(C(F)(F)F)nc3)c(F)cn2)N1S(=O)(=O)c1ccc(F)cc1 | 7.48 | 13 | 18 | 2.6 | 84 (≈ 47 µg/mL) | –
C[C@H]1[C@H](F)C[C@@H](C(=O)NCc2cc(-c3cnc(C(F)(F)F)nc3)c(Cl)cn2)N1S(=O)(=O)c1ccc(F)cc1 | 7.89 | 15 | 21 | 2.5 | 8 (≈ 4.61 µg/mL) | –
C[C@H]1[C@H](F)C[C@@H](C(=O)NCc2cc(-c3cnc(C(F)(F)F)nc3)ncc2C#N)N1S(=O)(=O)c1ccc(F)cc1 | 8.00 | 9 | 16 | – | 14 (≈ 7.93 µg/mL) | –
C[C@H]1[C@H](F)C[C@@H](C(=O)NCc2cc(-c3cnc(C(F)(F)F)nc3)ccn2)N1S(=O)(=O)c1ccc(F)cc1 | – | 16 | 18 | 3.3 | 132 (≈ 71.5 µg/mL) | –
C[C@H]1CC[C@@H](C(=O)NCc2cc(-c3ccc(C(F)(F)F)nc3)ncn2)N1S(=O)(=O)c1ccc(F)cc1 | 7.89 | 19 | 47 | 2.9 | – | –
O=C(NCc1cc(-c2ccc(C(F)(F)F)nc2)ncn1)[C@@H]1C[C@H](F)CN1S(=O)(=O)c1ccc(F)cc1 | 5.36 | 7 | 40 | 1.8 | – | –
C[C@H]1[C@H](F)C[C@@H](C(=O)NCc2cc(-c3cnc(C(F)(F)F)cn3)ncn2)N1S(=O)(=O)c1ccc(F)cc1 | – | 14 | 18 | 2.3 | 18 (≈ 9.76 µg/mL) | –
C[C@H]1[C@H](F)C[C@@H](C(=O)NCc2cc(-c3cnc(C(F)(F)F)nc3)ncn2)N1S(=O)(=O)c1ccc(F)cc1 | 7.19 | 11 | 18 | 2.5 | 53 (≈ 28.8 µg/mL) | –
O=C(NCc1cc(-c2ccc(C(F)(F)F)nc2)ncn1)[C@@H]1C[C@@H](F)CN1S(=O)(=O)c1ccc(F)cc1 | 5.92 | 5 | 10 | 2.4 | – | –
O=C(NCc1cc(-c2ccc(C(F)(F)F)nc2)ncn1)[C@@H]1CCN1S(=O)(=O)c1ccc(F)cc1 | 5.82 | 10 | 27 | 2.4 | – | –
C[C@H]1[C@H](F)C[C@@H](C(=O)NCc2ccnc(-c3cnc(C(F)(F)F)nc3)c2)N1S(=O)(=O)c1ccc(F)cc1 | – | 12 | 25 | 3 | < 1 | –
C[C@H]1[C@H](F)C[C@@H](C(=O)NCc2cc(-c3cnc(C(F)(F)F)nc3)ncc2Cl)N1S(=O)(=O)c1ccc(F)cc1 | 8.30 | 11 | 20 | – | < 1 | –
C[C@H]1[C@H](F)C[C@@H](C(=O)NCc2cc(-c3cnc(C(F)(F)F)nc3)ncc2F)N1S(=O)(=O)c1ccc(F)cc1 | 8.10 | 10 | 17 | 2.6 | < 1 | pIC50 [6]: 7.44; pIC50 [7]: < 4.70; pIC50 [8]: < 4.70; inhibition at 10 µM (hERG (KCNH2)): 14.3%; Papp A→B [9]: 11.2 ×10⁻⁶ cm/s; fraction unbound [10]: 0.02; fraction unbound [11]: 0.028; t1/2 (Rattus norvegicus [12]): 7.5 h; Vdss (Rattus norvegicus [13]): 7.5 L/kg; AUC(0-t) at 24 h [14]: 0.56 µM·h; AUC(0-t) at 24 h [15]: 32.8 µM·h; AUC(0-t) at 24 h [16]: 39.6 µM·h; Cmax [17]: 30 nM; Cmax [18]: 2330 nM; Cmax [19]: 2510 nM; bioavailability [20]: 12%; Ratio [21]: 0.02; Ratio [22]: 1.81; Ratio [23]: 1.95
